ChEMBL document CHEMBL1132964, “Selective ET(A) antagonists. 5. Discovery and structure-activity relationships of phenoxyphenylacetic acid derivatives” (J Med Chem, 2000)
In brackets after ≈: the same amount, converted by molar mass. Several values for one entry are separate records, joined by “and”; a condition that tells them apart may be missing. Identical values can stand only once. Activity calls are given as the source filed them. The calls are words filed in the database; no cut-off is given here.

Columns and labels:
[1] = Oral bioavailability in rat (Sprague-Dawley) (male) (dose 10 mg/kg); format: ADME, organism-based; conditions: in vivo
Method in brief: (§1)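 Single 10 mg/kg oral dose to male Sprague-Dawley rats or male Beagle dogs. Plasma Cpmax (µg/mL), Tmax (h), t1/2 (h) and bioavailability (%) derived from the plasma profile.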

[2] = Tested for half life in male Sprague-Dawley rats dosed at 10 mg/kg orally; format: ADME, organism-based; parameters: dose 10 mg/kg, route oral; conditions: rat, in vivo, po; method in brief: as §1
[3] = Measured solubility; format: ADME, organism-based, Rattus norvegicus
[4] = Maximal plasma concentration in male Sprague-Dawley rats at 10 mg/kg oral dose; format: ADME, organism-based; parameters: dose 10 mg/kg, route oral; conditions: rat; method in brief: as §1
[5] = Tested for Tmax in male Sprague-Dawley rats dosed at 10 mg/kg orally; format: ADME, organism-based; parameters: dose 10 mg/kg, route oral; conditions: rat, in vivo, po; method in brief: as §1
Endothelin-1 receptor = target: T1, Endothelin-1 receptor (Rattus norvegicus, UniProt P26684); assay: In vitro ability to antagonise the binding of [125I]ET1 to the rat aortic A10 cell membrane endothelin A receptor.; format: cell membranes
T1 sequence (P26684 whole entry): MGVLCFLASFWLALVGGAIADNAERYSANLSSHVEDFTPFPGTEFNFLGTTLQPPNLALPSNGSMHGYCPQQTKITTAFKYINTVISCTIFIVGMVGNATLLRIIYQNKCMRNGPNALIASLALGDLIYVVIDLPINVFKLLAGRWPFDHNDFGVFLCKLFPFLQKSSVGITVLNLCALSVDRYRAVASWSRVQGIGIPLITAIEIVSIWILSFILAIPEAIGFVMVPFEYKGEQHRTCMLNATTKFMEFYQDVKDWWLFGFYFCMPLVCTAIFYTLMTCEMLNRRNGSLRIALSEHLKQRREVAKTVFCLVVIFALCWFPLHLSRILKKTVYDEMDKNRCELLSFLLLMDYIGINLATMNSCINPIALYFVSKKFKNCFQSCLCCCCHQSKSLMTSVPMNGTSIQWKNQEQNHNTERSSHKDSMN

Rattus norvegicus = species: Rattus norvegicus; assay: Tested for inhibition of ET-1 induced contraction against isolated Rat aortic rings denuded of the endothelium.; format: functional, Aorta
Method in brief: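 Endothelium-denuded rat aortic rings contracted by ET-1. Tested compound at increasing concentrations, with ET-1 dose-response curves run in its presence. Antagonism expressed as pKb from the rightward shift of the ET-1 curve. Determinations in duplicate, with 95% confidence limits.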

[6] = tested on: Endothelin receptor type A (Rattus norvegicus); assay: Inhibition of Endothelin A receptor in pithed rats 1.5 hour after oral administration at 75 uM/kg
[7] = tested on: Endothelin receptor type A (Rattus norvegicus); assay: Inhibition of Endothelin A receptor in pithed rats 3 hour after oral administration at 75 umol/kg
[8] = tested on: Endothelin receptor type A (Rattus norvegicus); assay: Activity against Endothelin A receptor in pithed rats after intravenous administration at 25 umol/kg
[9] = Tested for half life in male Beagle dogs dosed at 10 mg/kg orally; format: ADME, organism-based, Canis lupus familiaris; parameters: dose 10 mg/kg, route oral; conditions: dog, in vivo, po; method in brief: as §1
[10] = Maximal plasma concentration in male Beagle dogs at 10 mg/kg oral dose; format: ADME, organism-based, Canis lupus familiaris; parameters: dose 10 mg/kg, route oral; conditions: dog; method in brief: as §1
[11] = Tested for Tmax in male Beagle dogs dosed at 10 mg/kg orally; format: ADME, organism-based, Canis lupus familiaris; parameters: dose 10 mg/kg, route oral; conditions: dog, in vivo, po; method in brief: as §1
[12] = Tested for bioavailability in male Beagle dogs dosed at 10 mg/kg orally; format: ADME, organism-based, Canis lupus familiaris; conditions: dog, in vivo, po, read-out: Bioavailabiility; method in brief: as §1

Row | SMILES | IC50 (Endothelin-1 receptor) | pKb (Rattus norvegicus) | also measured
1 | N#Cc1ccc(OCc2ccc3c(c2)OCO3)cc1OC(C(=O)O)c1ccccc1Cl (centres undefined) | 14 nM | 8 | bioavailability [1]: 76%; half-life [2]: 6.3 h; solubility [3]: 1680 µg/mL (≈ 3.84 mM); Cmax [4]: 22000 ng/mL; Tmax [5]: 1 h; Activity [6]: 19 µM/kg; Activity [7]: 10 µM/kg; Activity [8]: 13.8 µM/kg
2 | Cc1ccccc1C(Oc1cc(OCc2ccccn2)ccc1C#N)C(=O)O (centres undefined) | > 3000 nM |  | 
3 | Cc1ccccc1C(Oc1cc(OCc2ccncc2)ccc1C#N)C(=O)[O-].[Na+] (centres undefined) | 5 nM |  | bioavailability [1]: 9%; half-life [2]: 0.2 h; Cmax [4]: 290 ng/mL; Tmax [5]: 2 h
4 | Cc1ccccc1C(Oc1cc(OCc2ccc3c(c2)OCCO3)ccc1C#N)C(=O)O (centres undefined) | 1500 nM |  | 
5 | Cc1ccccc1C(Oc1cc(OCc2ccc3c(c2)OCO3)ccc1C#N)C(=O)[O-].[Na+] (centres undefined) | 7 nM | 8.1 | bioavailability [1]: 84%; half-life [9]: 7.4 h; half-life [2]: 2.8 h; solubility [3]: > 20000 µg/mL; Cmax [10]: 30100 ng/mL; Cmax [4]: 5900 ng/mL; Tmax [11]: 0.5 h; Tmax [5]: 1 h; bioavailability [12]: 89%
6 | N#Cc1ccc(OCc2ccc3ncoc3c2)cc1OC(C(=O)O)c1ccccc1Cl (centres undefined) | 9 nM | 7.5 | 
7 | Cc1ccccc1C(Oc1cc(OCc2ccc3c(c2)OCO3)ccc1C#N)C(=O)O (centres undefined) [listing 1 of 2 here] | 12 nM | 7.9 | 
8 | Cc1ccccc1C(Oc1cc(OCc2ccc3ncoc3c2)ccc1C#N)C(=O)O (centres undefined) | 6 nM | 7.8 | Activity [6]: inactive; Activity [7]: 3.1 µM/kg; Activity [8]: 63 µM/kg
9 | Cc1ccccc1C(Oc1cc(OCc2ccc3ocnc3c2)ccc1C#N)C(=O)O (centres undefined) | 75 nM |  | 
10 | Cc1ccccc1C(Oc1cc(OCc2cccnc2)ccc1C#N)C(=O)O (centres undefined) | 30 nM |  | 
11 | N#Cc1ccc(OCc2ccnnc2)cc1OC(C(=O)O)c1ccccc1Cl (centres undefined) | 44 nM |  | 
12 | N#Cc1ccc(OCc2ccc3c(c2)OCO3)cc1OC(C(=O)O)c1ccccc1 (centres undefined) | 41 nM | 7.4 | Activity [8]: 7.6 µM/kg
13 | Cc1ccccc1C(Oc1cc(OCc2ccccc2)ccc1C#N)C(=O)O (centres undefined) | 49 nM |  | 
14 | COc1cc(COc2ccc(C#N)c(OC(C(=O)O)c3ccccc3C)c2)cc(OC)c1OC (centres undefined) | > 3000 nM |  | 
15 | Cc1ccccc1C(Oc1cc(OCc2ccc3c(c2)OCO3)ccc1C#N)C(=O)O (centres undefined) [listing 2 of 2 here] |  |  | Activity [6]: 26 µM/kg and 34 µM/kg; Activity [8]: 23 µM/kg and 45 µM/kg
16 | Cc1ccccc1C(Oc1cc(OCc2cncs2)ccc1C#N)C(=O)O (centres undefined) | 30 nM |  | 
17 | Cc1ccccc1C(Oc1cc(OCc2c(C)cccc2C)ccc1C#N)C(=O)O (centres undefined) | 857 nM |  | 
18 | Cc1ccccc1[C@H](Oc1cc(OCc2ccc3c(c2)OCO3)ccc1C#N)C(=O)O | 6 nM |  | 
19 | N#Cc1ccc(OCc2ccncc2)cc1OC(C(=O)O)c1ccsc1 (centres undefined) | 630 nM |  | 

The next lines start with results.

Row | IC50 (Endothelin-1 receptor) | SMILES | pKb (Rattus norvegicus) | also measured
20 | 23 nM | Cc1ccccc1C(Oc1cc(OCc2ccnc(F)c2)ccc1C#N)C(=O)O (centres undefined) |  | 
21 | 20 nM | Cc1ccccc1C(Oc1cc(OCc2ccsc2)ccc1C#N)C(=O)O (centres undefined) | 7.9 | 
22 | 51 nM | N#Cc1ccc(OCc2ccsc2)cc1OC(C(=O)O)c1ccccc1Br (centres undefined) |  | 
23 | 529 nM | COc1ccccc1C(Oc1cc(OCc2ccsc2)ccc1C#N)C(=O)O (centres undefined) |  | 
24 | 6 nM | N#Cc1ccc(OCc2ccncc2)cc1OC(C(=O)O)c1ccccc1Cl (centres undefined) | 7.7 | Activity [6]: 2.7 µM/kg; Activity [7]: 1.7 µM/kg; Activity [8]: 46.8 µM/kg
25 | 68 nM | Cc1ccccc1C(Oc1cc(OCc2ccoc2)ccc1C#N)C(=O)O (centres undefined) |  | 
26 | 53 nM | N#Cc1ccc(OCc2ccsc2)cc1OC(C(=O)O)c1ccccc1C(F)(F)F (centres undefined) |  | 
27 | 16 nM | N#Cc1ccc(OCc2ccc3c(c2)OCO3)cc1OC(C(=O)O)c1ccccc1C(F)(F)F (centres undefined) | 7.4 | Activity [8]: 9 µM/kg
28 | 5 nM | Cc1ccccc1[C@H](Oc1cc(OCc2ccncc2)ccc1C#N)C(=O)O | 8.3 | 
29 | 9 nM | Cc1ccccc1C(Oc1cc(OCc2ccncc2)ccc1C#N)C(=O)O (centres undefined) | 7.6 | 
30 | 504 nM | N#Cc1ccc(OCc2ccsc2)cc1OC(C(=O)O)c1ccc(Cl)cc1 (centres undefined) |  | 
31 | 22 nM | N#Cc1ccc(OCc2ccsc2)cc1OC(C(=O)O)c1ccccc1F (centres undefined) |  | 
32 | 220 nM | Cc1ccccc1C(Oc1cc(OCc2ccsn2)ccc1C#N)C(=O)O (centres undefined) |  | 
33 | 70 nM | N#Cc1ccc(OCc2ccsc2)cc1OC(C(=O)O)c1ccccc1 (centres undefined) | 7.24 | 
34 | 98 nM | N#Cc1ccc(OCc2ccsc2)cc1OC(C(=O)O)c1cccc(Cl)c1 (centres undefined) |  | 
35 | 2850 nM | N#Cc1ccc(OCc2ccsc2)cc1OC(C(=O)O)c1ccoc1 (centres undefined) |  | 
36 | 17 nM | N#Cc1ccc(OCc2ccsc2)cc1OC(C(=O)O)c1ccccc1Cl (centres undefined) | 7.76 | bioavailability [1]: 129%; half-life [2]: 5 h; solubility [3]: 1190 µg/mL (≈ 2.98 mM); Cmax [4]: 62000 ng/mL; Tmax [5]: 0.5 h
